Laboratory results as given in ChEMBL document CHEMBL5303300, “EUbOPEN Chemogenomics Library - Multiplex” (2023).
Several values for one entry are separate records, joined by “and”; a condition that tells them apart may be missing. Identical values can stand only once.

System: Fibroblast
Assay: Multiplex assay against human fibroblast
Format: toxicity, cell-based
Conditions: number of replicates 2
In short: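 Compound was added to live cells that had been stained at seeding with Hoechst33342, BioTracker Green Microtubule Cytoskeleton Dye, MitoTracker Red and Annexin V Alexa Fluor 680, and imaging followed on a CQ1 microscope at 37°C and 5% CO2. CellPathfinder machine-learning gating divided cells into Hoechst high-intensity objects or normal cells, normal cells into healthy, pyknosed or fragmented nuclei, and pyknosed cells into mitotic or apoptotic. Tubulin, mitochondrial-mass and membrane-permeability phenotypes are per cents of healthy-nucleus cells.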

[1] = 12 h, 1 µM, compound concentration 1 uM
[2] = 12 h, 10 µM, compound concentration 10 uM
[3] = 24 h, 1 µM, compound concentration 1 uM
[4] = 24 h, 10 µM, compound concentration 10 uM
[5] = 48 h, 1 µM, compound concentration 1 uM
[6] = 48 h, 10 µM, compound concentration 10 uM

CCN(CC)C/C=C/C(=O)Nc1cc2c(Nc3ccc(F)c(Cl)c3)ncnc2cc1OCC1CC1
Population Apoptotic (%) [1]: 48% and 35% | Population Fragmented Nuclei (%) [1]: 14% and 17% | Population Healthy Nuclei (%) [1]: 62% and 55% | Population Hoechst High Intensity Objects (%) [1]: 0% | Population Membrane Permeable-Phenotype (%) [1]: 10% and 15% | Population Mitochondria Different-Phenotype (%) [1]: 2% and 4% | Population Mitotic Cells (%) [1]: 51% and 65% | Population Normal (%) [1]: 100% | Population Pyknosed Nuclei (%) [1]: 22% and 26% | Population Tubulin-Different-Phenotype (%) [1]: 61% and 56% | Total Cell Count [1]: 189 and 225 | Population Apoptotic (%) [2]: 63% and 58% | Population Fragmented Nuclei (%) [2]: 19% and 20% | Population Healthy Nuclei (%) [2]: 47% and 51% | Population Hoechst High Intensity Objects (%) [2]: 0% | Population Membrane Permeable-Phenotype (%) [2]: 25% and 20% | Population Mitotic Cells (%) [2]: 36% and 41% | Population Normal (%) [2]: 100% | Population Pyknosed Nuclei (%) [2]: 33% and 27% | Population Tubulin-Different-Phenotype (%) [2]: 92% and 87% | Total Cell Count [2]: 209 and 264 | Population Apoptotic (%) [3]: 52% and 62% | Population Fragmented Nuclei (%) [3]: 17% and 20% | Population Healthy Nuclei (%) [3]: 60% and 64% | Population Hoechst High Intensity Objects (%) [3]: 1% and 0% | Population Membrane Permeable-Phenotype (%) [3]: 2% and 4% | Population Mitochondria Different-Phenotype (%) [3]: 7% and 12% | Population Mitotic Cells (%) [3]: 47% and 37% | Population Normal (%) [3]: 98% and 100% | Population Pyknosed Nuclei (%) [3]: 22% and 15% | Population Tubulin-Different-Phenotype (%) [3]: 75% and 62% | Total Cell Count [3]: 192 and 231 | Population Apoptotic (%) [4]: 91% and 85% | Population Fragmented Nuclei (%) [4]: 13% and 8% | Population Healthy Nuclei (%) [4]: 13% and 19% | Population Hoechst High Intensity Objects (%) [4]: 0% | Population Membrane Permeable-Phenotype (%) [4]: 14% and 16% | Population Mitochondria Different-Phenotype (%) [4]: 71% and 56% | Population Mitotic Cells (%) [4]: 8% and 14% | Population Normal (%) [4]: 99% | Population Pyknosed Nuclei (%) [4]: 72% and 71% | Population Tubulin-Different-Phenotype (%) [4]: 95% and 89% | Total Cell Count [4]: 154 and 190 | Population Apoptotic (%) [5]: 73% and 53% | Population Fragmented Nuclei (%) [5]: 28% and 25% | Population Healthy Nuclei (%) [5]: 59% and 63% | Population Hoechst High Intensity Objects (%) [5]: 0% | Population Membrane Permeable-Phenotype (%) [5]: 3% and 1% | Population Mitochondria Different-Phenotype (%) [5]: 10% and 8% | Population Mitotic Cells (%) [5]: 26% and 46% | Population Normal (%) [5]: 100% and 99% | Population Pyknosed Nuclei (%) [5]: 12% and 11% | Population Tubulin-Different-Phenotype (%) [5]: 68% and 45% | Total Cell Count [5]: 210 and 233 | Population Apoptotic (%) [6]: 92% and 94% | Population Fragmented Nuclei (%) [6]: 22% and 28% | Population Healthy Nuclei (%) [6]: 10% and 21% | Population Hoechst High Intensity Objects (%) [6]: 0% | Population Membrane Permeable-Phenotype (%) [6]: 41% and 38% | Population Mitochondria Different-Phenotype (%) [6]: 29% and 19% | Population Mitotic Cells (%) [6]: 7% and 5% | Population Normal (%) [6]: 100% | Population Pyknosed Nuclei (%) [6]: 67% and 49% | Population Tubulin-Different-Phenotype (%) [6]: 47% and 93% | Total Cell Count [6]: 168 and 145

NC(=O)c1ccc(-c2nc(-c3ccc4c(c3)OCCO4)c(-c3ccccn3)[nH]2)cc1
Population Apoptotic (%) [1]: 31% and 28% | Population Fragmented Nuclei (%) [1]: 5% | Population Healthy Nuclei (%) [1]: 81% and 72% | Population Hoechst High Intensity Objects (%) [1]: 0% | Population Membrane Permeable-Phenotype (%) [1]: 8% and 4% | Population Mitochondria Different-Phenotype (%) [1]: 0% and 2% | Population Mitotic Cells (%) [1]: 68% and 71% | Population Normal (%) [1]: 100% | Population Pyknosed Nuclei (%) [1]: 13% and 22% | Population Tubulin-Different-Phenotype (%) [1]: 15% and 6% | Total Cell Count [1]: 265 and 208 | Population Apoptotic (%) [2]: 26% and 17% | Population Fragmented Nuclei (%) [2]: 10% and 18% | Population Healthy Nuclei (%) [2]: 57% and 67% | Population Hoechst High Intensity Objects (%) [2]: 0% | Population Membrane Permeable-Phenotype (%) [2]: 1% and 3% | Population Mitochondria Different-Phenotype (%) [2]: 0% and 1% | Population Mitotic Cells (%) [2]: 73% and 82% | Population Normal (%) [2]: 100% | Population Pyknosed Nuclei (%) [2]: 32% and 13% | Total Cell Count [2]: 187 and 209 | Population Apoptotic (%) [3]: 50% and 53% | Population Fragmented Nuclei (%) [3]: 9% and 11% | Population Healthy Nuclei (%) [3]: 83% and 67% | Population Hoechst High Intensity Objects (%) [3]: 0% | Population Membrane Permeable-Phenotype (%) [3]: 4% and 2% | Population Mitochondria Different-Phenotype (%) [3]: 0% | Population Mitotic Cells (%) [3]: 50% and 46% | Population Normal (%) [3]: 100% and 99% | Population Tubulin-Different-Phenotype (%) [3]: 12% and 5% | Total Cell Count [3]: 287 and 229 | Population Apoptotic (%) [4]: 37% and 14% | Population Fragmented Nuclei (%) [4]: 12% and 24% | Population Healthy Nuclei (%) [4]: 70% and 69% | Population Hoechst High Intensity Objects (%) [4]: 0% | Population Membrane Permeable-Phenotype (%) [4]: 2% | Population Mitochondria Different-Phenotype (%) [4]: 1% | Population Mitotic Cells (%) [4]: 62% and 85% | Population Normal (%) [4]: 99% and 100% | Population Pyknosed Nuclei (%) [4]: 16% and 6% | Population Tubulin-Different-Phenotype (%) [4]: 10% and 5% | Total Cell Count [4]: 209 and 225 | Population Apoptotic (%) [5]: 56% and 77% | Population Fragmented Nuclei (%) [5]: 12% and 14% | Population Healthy Nuclei (%) [5]: 82% and 73% | Population Hoechst High Intensity Objects (%) [5]: 0% | Population Membrane Permeable-Phenotype (%) [5]: 4% | Population Mitochondria Different-Phenotype (%) [5]: 0% | Population Mitotic Cells (%) [5]: 43% and 22% | Population Normal (%) [5]: 100% and 99% | Population Pyknosed Nuclei (%) [5]: 5% and 12% | Population Tubulin-Different-Phenotype (%) [5]: 5% and 4% | Total Cell Count [5]: 309 and 221 | Population Apoptotic (%) [6]: 33% and 40% | Population Fragmented Nuclei (%) [6]: 16% and 24% | Population Healthy Nuclei (%) [6]: 76% and 73% | Population Hoechst High Intensity Objects (%) [6]: 0% | Population Membrane Permeable-Phenotype (%) [6]: 0% and 2% | Population Mitochondria Different-Phenotype (%) [6]: 0% and 1% | Population Mitotic Cells (%) [6]: 66% and 60% | Population Normal (%) [6]: 100% | Population Pyknosed Nuclei (%) [6]: 6% and 2% | Population Tubulin-Different-Phenotype (%) [6]: 11% and 7% | Total Cell Count [6]: 216 and 234
